In article PMC3929184 (Journal of controlled release : official journal of the …, 2013):

Columns and labels:
furin protease = furin protease (Homo sapiens, UniProt P09958); test: In vitro cleavage by furin protease; assay type: in vitro ADME; conditions: Figure S1
[1] = Glucose tolerance test after nasal administration in mice; assay type: in vivo, WT C57BL/6 mice; conditions: systemic uptake monitored functionally by glucose-tolerance test
In short: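 Male C57BL/6 mice (6-9 weeks; Nnt deletion), acclimatized 2 weeks, fasted 18 h, lightly isoflurane-anesthetized. 20 μL of test peptide or its glycolipid conjugate (various concentrations) or saline was dripped slowly into the nasal cavity. After 1 h, glucose 2 g/kg was injected (n = 2 each). Blood glucose was read by glucometer from ~5 μL tail-nick blood at set times, and AUC was calculated.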

Chain of furin protease (P09958 108-794): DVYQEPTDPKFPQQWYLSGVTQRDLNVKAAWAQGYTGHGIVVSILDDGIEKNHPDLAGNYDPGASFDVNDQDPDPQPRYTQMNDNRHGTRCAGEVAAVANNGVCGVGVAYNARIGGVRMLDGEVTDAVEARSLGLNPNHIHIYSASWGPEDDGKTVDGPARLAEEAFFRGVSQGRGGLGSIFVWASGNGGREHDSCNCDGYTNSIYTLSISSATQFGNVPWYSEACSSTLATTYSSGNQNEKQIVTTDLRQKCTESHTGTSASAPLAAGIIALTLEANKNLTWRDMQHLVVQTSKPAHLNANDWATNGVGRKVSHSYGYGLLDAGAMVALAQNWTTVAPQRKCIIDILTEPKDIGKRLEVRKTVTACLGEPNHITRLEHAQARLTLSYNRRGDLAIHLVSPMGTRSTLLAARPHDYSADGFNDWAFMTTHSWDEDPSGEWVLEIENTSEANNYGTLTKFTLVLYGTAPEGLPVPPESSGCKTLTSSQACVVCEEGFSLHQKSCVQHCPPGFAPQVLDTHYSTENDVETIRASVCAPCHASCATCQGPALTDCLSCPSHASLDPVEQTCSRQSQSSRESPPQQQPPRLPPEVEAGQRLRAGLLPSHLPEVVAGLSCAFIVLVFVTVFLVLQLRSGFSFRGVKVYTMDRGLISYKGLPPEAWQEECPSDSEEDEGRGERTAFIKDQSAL

For Glucagon-like peptide-1 [GLP-1*], the “Cleavage by the furin protease” value (furin protease) was “resistant to cleavage” and the “Mucosal absorption after nasal application” value [1] was “evidence for absorption”.
